Compounds with a hit are over-represented: about 3.5% of the library has one in this group of screens.
Cneo AK release: Cryptococcus neoformans lysis via adenylate kinase release. 360,000 tested, 0.2% active. C. neoformans lysis, adenylate kinase release luminescence, 4 h; normalised: neutral wells 0, clomiphene wells 100. lysis activity, % at 15 µM;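 active = mean lysis activity across replicates of at least 80%, whatever share of replicates individually reach that level; inactive = mean lysis activity below 80%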
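Material: C. neoformans cells; Schedule: 4 h static compound exposure, 37 °C, read 1 h post-reagent; Measured by: adenylate kinase release luminescence; Read-out: signal increase indicating cell lysis; Controls: Clomiphene as positive lysis control.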
MITF TRPM1 HTS: MITF TRPM1 promoter activation in melanoma cells; SK-MEL-5 TRPM1-promoter luciferase, 24 h; % of positive control, neutral wells = 0; activation, % at 12.5 µM; 300,000 tested, 0.75% active; AID 588334;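 active = mean activation of at least 80% with every replicate also reaching 80%; inconclusive = mean reaches 80% but some replicate falls short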
HIV Env fusion: HIV envelope-mediated fusion inhibition | HeLa-JRFL Env/CEM21 cell fusion, luciferase | inhibition, % at 12.3 µM | 360,000 tested, 1.1% active;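 active = mean replicate inhibition score of at least 50 and every replicate individually at or above 50; inconclusive = only one of the two criteria met; inactive = mean below 50 and not all replicates reaching 50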
esBAF inh: SWI/SNF esBAF complex inhibition; mouse ES cells, Bmi1-luciferase knock-in reporter, 24 h; 100% = twice the neutral-well signal; reporter increase, % at 12.5 µM; 350,000 tested, 2% active; AID 602393; in the data active = activation above about 40%; inconclusive = no clear call, values can overlap the other calls;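 note: a rise in the Bmi1 reporter signal indicates esBAF inhibition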
ERAP1 HTS inh: blocks human ERAP1 aminopeptidase activity. recombinant ERAP1, Leu-AMC fluorescence, 60 min. inhibition, % at 10.7 µM. 340,000 tested, 0.15% active. AID 652197;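 active = mean replicate inhibition of at least 30%, or all replicates individually reaching that 30% level; inactive = mean below 30% and not every replicate reaching it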
Wnt act: Wnt/beta-catenin pathway activation; 300,000 tested, 1.2% active; Wnt/beta-catenin reporter cell assay, activator, plate reader; AID 743398; activation, % at 9.35 µM; in the data active = activation above about 30%, passing the limit was not always enough; inconclusive = no clear call, values can overlap the other calls
Hits are given with their value.

Screening COc1ccc2sc(N(CCCN(C)C)C(=O)c3ccc(S(=O)(=O)N4CCc5ccccc5C4)cc3)nc2c1 returned Cneo AK release inactive, MITF TRPM1 HTS inactive, HIV Env fusion 102, esBAF inh inactive, ERAP1 HTS inh inactive and Wnt act inactive.
O=[N+]([O-])c1cccc(N/N=C/c2ccc(N3CCOCC3)cc2)c1 was read as Cneo AK release inactive, MITF TRPM1 HTS 127, HIV Env fusion inactive, esBAF inh 66, ERAP1 HTS inh inactive and Wnt act inactive.
CCOC(=O)C1CCN(C(=O)c2cc3cc4ccc(C)cc4nc3o2)CC1 was read as Cneo AK release inactive, MITF TRPM1 HTS inactive, HIV Env fusion inactive, esBAF inh inactive, ERAP1 HTS inh inactive and Wnt act inactive.
`c1ccc2c(c1)-c1nc3ccccc3cc1C2N1CCCCC1` (stereo unspecified) gave Cneo AK release inactive, ERAP1 HTS inh inactive and Wnt act inactive.
For O=C(COC(=O)c1n[nH]c2ccccc12)Nc1ccccc1F the results were Cneo AK release inactive, MITF TRPM1 HTS inactive, HIV Env fusion inactive, esBAF inh 123, ERAP1 HTS inh inactive and Wnt act inactive.
CCOc1ccc(CN2C(=O)c3ccccc3C2=O)cc1C(=O)NC1CC(C)(C)NC(C)(C)C1 was read as Cneo AK release inactive, MITF TRPM1 HTS inactive, esBAF inh inactive, ERAP1 HTS inh 49 and Wnt act inactive.
`CCCC(=O)Nc1nc(-c2ccc(OC)cc2)cs1` gave Cneo AK release inactive, MITF TRPM1 HTS inactive and esBAF inh 67.6.
`C[C@H](CO)N1C[C@H](C)[C@H](CN(C)Cc2ccc(Cl)c(Cl)c2)Oc2c(NC(=O)c3ccncc3)cccc2C1=O` gave Cneo AK release inactive, HIV Env fusion inactive, esBAF inh inactive and ERAP1 HTS inh inactive.
`O=C(CC1CC1)N1[C@H](CO)[C@@H](c2ccccc2)C12CN(S(=O)(=O)c1ccccc1)C2` gave ERAP1 HTS inh inactive.
For CN(C)S(=O)(=O)c1cccc(-c2cn3cc(Cl)ccc3n2)c1 the results were Cneo AK release inactive, MITF TRPM1 HTS inactive and esBAF inh 45.
For CCn1cnc2sc(-c3ccccc3)cc2c1=O the results were MITF TRPM1 HTS inactive, esBAF inh 49 and Wnt act inactive.
Screening CS(=O)(=O)c1ccc(-c2cnc3c(NC=O)cc(-c4ccsc4)cn23)cc1 returned Cneo AK release inactive, HIV Env fusion inactive, esBAF inh inactive, ERAP1 HTS inh inactive and Wnt act inactive.
For COc1ccc(/C=N/N2C(=O)CSC2=S)cc1 the results were Cneo AK release inactive, MITF TRPM1 HTS inactive and esBAF inh inactive.
`CN(C)C(=O)c1ccc(-c2ccc(C3[C@@H]4CN(C(=O)C5CCCC5)C[C@H]3N4)cc2)cc1` (stereo partly specified) gave ERAP1 HTS inh inactive.
`Cc1cc(C(=O)COc2ccc(-c3nnco3)cc2)c(C)n1Cc1ccccc1` gave Cneo AK release inactive, HIV Env fusion 65 and esBAF inh inactive.
`COc1ccc(S(=O)(=O)Nc2ccc3c(c2)CC(=O)N([C@H](C)CO)C[C@@H](C)[C@@H](CN(C)Cc2ccncc2)O3)cc1` gave Cneo AK release inactive, esBAF inh inactive and ERAP1 HTS inh inactive.
Screening CCOC(=O)c1ccc(NC(=O)c2nn(C)cc2Br)cc1 returned Cneo AK release inactive, MITF TRPM1 HTS 83.4, HIV Env fusion inactive, esBAF inh 51.3 and Wnt act inactive.
`CCC(=O)N1[C@H](C(=O)OC)[C@@H](CO)[C@@H]2Cn3c(ccc(/C=C/c4ccccc4)c3=O)[C@@H]21` gave Cneo AK release inactive, esBAF inh inactive and ERAP1 HTS inh inactive.
For COc1cc(/C=N/Nc2ccccc2)ccc1OC(=O)c1cccs1 the results were HIV Env fusion inactive and Wnt act inactive.
`COc1ccc2c3c([nH]c2c1)[C@H](CO)NCC31CCN(C(=O)Cc2ccccc2)CC1` gave ERAP1 HTS inh inactive.

From PubChem BioAssay
